Compound activity: PubChem BioAssay, Broad Institute
HIF activator: HIF pathway transcriptional activators, primary screen, cell-based, U2OS HRE-luciferase, luminescence. U2OS HRE-luciferase reporter; normalized: DMSO 0%, desferrioxamine 100%. activation, % at 7.5 µM (by protocol). actives 0.32% (n = 300,000). AID 1910, 2009;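 active = mean activation of at least 10% of the iron chelator positive control signal, with at least half of replicates also reaching 10%; inconclusive = mean and replicate majority disagree about reaching 10%; inactive = mean and most replicates under 10%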
CSC inhib: cancer stem cell viability inhibitors, primary screen, luminescence; cancer stem cell-like cells viability; inhibition, % at 7.5 µM; actives 1.1% (n = 300,000); AID 2717, 2010; in the data active = inhibition above about 75%; inconclusive = no clear call, values can overlap the other calls; tested in HMLE shEcad cells
PfHsp90 set2: growth inhibition of PfHsp90-expressing yeast, primary screen, antimalarial PfHsp90 inhibitor project, S. cerevisiae, BacTiter-Glo luminescence, single point, set 2. BacTiter-Glo ATP, 48 h; yeast lacking PDR1 and PDR3 efflux regulators. actives 0.32% (n = 310,000). inhibition, % at 9.4 µM;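 active = every replicate shows inhibition above about 80%, whatever the replicate mean, limit read from the data; inconclusive = mean inhibition reaches the set limit but some replicate falls short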
SKKanGAS inh: S. pyogenes SKKanGAS growth inhibitors in kanamycin, primary screen, streptokinase expression inhibitor project, SKKanGAS strain, BacTiter-Glo luminescence; 6 h; inhibition, % at 7.5 µM; actives 1.3% (n = 300,000); AID 1662, 2009;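 active = mean replicate score, as percent of positive control median, at least 50; inconclusive = mean below 50 but one replicate at or above 50; inactive = mean and every replicate below 50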;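 also: strain carries kanamycin resistance gene driven by streptokinase promoter and grows in 40 µg/ml kanamycin; loss of luminescence reflects streptokinase promoter inhibition or plain growth inhibition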
Beta cell apopt: inhibitors of cytokine-induced beta cell apoptosis, primary screen, luminescence. INS-1E cytokine-induced death, ATP luminescence, 48 h; percent of positive-control rescue, neutral wells zero. actives 0.8% (n = 300,000). protection from apoptosis, % (concentration not given with the values);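 active = Every replicate reaches about 75%, or at least half do and their mean reaches it too, limit read from the data; inconclusive = At least half of replicates reach the limit but their mean does not; inactive = Under half of replicates reach the limit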;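 also: higher means more ATP so stronger rescue from cytokine killing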
T cruzi inh: inhibitors of intracellular T. cruzi growth, primary screen, luminescence, NIH3T3 host cells | T. cruzi beta-gal in NIH3T3, 90 h | inhibition, % (test concentration not listed) | actives 1.4% (n = 300,000) | AID 1885, 2009;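 active = mean inhibition across valid replicates above about 55%, limit read from the data; inconclusive = mean below that limit but half or more replicates reach it; inactive = mean below it, under half of replicates reach it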;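 also: signal also drops with host cell toxicity which is not excluded here; higher percent means less beta-gal luminescence so fewer parasites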
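assay system = mouse NIH/3T3 fibroblasts infected with β-gal-expressing T. cruzi Tulahuen C4 | input = 5,000 NIH/3T3 host cells per well | buffer or medium = DMEM plus 2% FBS | timing = 3 h host attachment, then at least 90 h co-culture | measured by = GalScreen luminescence, 60 min | evaluation = luminescence reflecting intracellular parasite burden, expressed as percent inhibition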
Large screens that a line does not name were inactive. In the library only some 3.6% were active in any assay of this set; here they are far more common.

C/C(CC(=O)Nc1cc(C)ccn1)=N\NC(=O)c1ccncc1	none
Cc1cc(C)n(Cc2ccc(Cl)cc2Cl)c(=O)c1S(=O)(=O)c1ccccc1	SKKanGAS inh 57 (no result: PfHsp90 set2, Beta cell apopt)
CS(=O)(=O)c1ccc(Cl)c(NC(=O)CN2CCN(S(=O)(=O)/C=C/c3ccccc3)CC2)c1	none (no result: HIF activator, CSC inhib, SKKanGAS inh, Beta cell apopt, T cruzi inh)
O=[N+]([O-])c1ccccc1CNc1ccc(F)c(Cl)c1	none
CC(=O)Nc1ccc2nc(NC(=O)c3ccc([N+](=O)[O-])s3)sc2c1	T cruzi inh 56.1 (no result: PfHsp90 set2)
Cc1ccc(N2C(=O)C3C4C=CC(CNC(=S)Nc5cccc(Cl)c5)(O4)C3C2=O)cc1 (stereo not drawn)	PfHsp90 set2 105
CC(C)N(CC(=O)Nc1ccc(Cl)cc1C(F)(F)F)C(=O)CCl	T cruzi inh 83
Cc1ccc(C)c(OCCCCCn2ccnc2)c1	T cruzi inh 72.3
Cc1cc(C)n(-c2nc(NCCC(C)C)c3c4c(sc3n2)COC(C)(C)C4)n1	SKKanGAS inh 65, T cruzi inh 76 (no result: CSC inhib, PfHsp90 set2, Beta cell apopt)
O=C1C=C(c2ccc(F)c(Cl)c2)C[C@@H](c2ccc(F)cc2)C1	none (no result: HIF activator, SKKanGAS inh, T cruzi inh)
COC(=O)C(Cc1cnc(Cl)s1)(C(=O)OC)c1ccc(C(F)(F)F)cc1[N+](=O)[O-]	none
COc1cc(-c2c(-c3ccsc3)sc3ccccc23)cc(OC)c1OC	none (no result: HIF activator, SKKanGAS inh, T cruzi inh)
CCC(=O)Nc1nc2ccc([N+](=O)[O-])cc2s1	T cruzi inh 62.5 (no result: CSC inhib)
Cc1nc(Nc2nc(CSc3ccc(Cl)cc3)cc(=O)[nH]2)nc2ccccc12	none
COc1cccc(/C=N/NC(=O)CN(CCc2ccccc2)S(=O)(=O)c2ccc(NC(C)=O)cc2)c1	none
CCCC(=O)NC(c1ccc(N(C)C)cc1)c1ccc2cccnc2c1O (stereo not drawn)	HIF activator 48.2, CSC inhib 151.6, Beta cell apopt 96.2, T cruzi inh 58.7
CCN1CCN(CC(=O)N2CCCC(C(=O)c3ccc(Oc4ccccc4)cc3)C2)CC1 (stereo not drawn)	T cruzi inh 71.9
O=C(O)c1cc([N+](=O)[O-])ccc1Oc1ccccc1	none (no result: HIF activator, CSC inhib, SKKanGAS inh, Beta cell apopt, T cruzi inh)
Cc1cccc(C)c1Nc1c(-c2ccsc2)nc2ncccn12	none
C/C(=N\NC(=O)CN1CCCCC1)c1cccc([N+](=O)[O-])c1	none (no result: Beta cell apopt)
Cc1cn2c(nc(=O)c3cccnc32)s1	none
CCc1cccc(NS(=O)(=O)c2c(C)nc3scc(C)n3c2=O)c1	none (no result: CSC inhib)
O=C(Cc1cccc(NC(=O)C2CCCN(C(=O)CCc3ccccc3)C2)c1)Nc1ccc(C(=O)N2CCCCC2)cc1 (stereo not drawn)	none (no result: HIF activator, CSC inhib, SKKanGAS inh, Beta cell apopt, T cruzi inh)
CN(Cc1ccc(C#CCCO)cc1)CC1CCCN(CCc2ccc(Cl)cc2)C1 (stereo not drawn)	none (no result: Beta cell apopt)
CCC(C)[C@H](NC(=O)OC(C)(C)C)C(=O)NCC1CCC(C(=O)N[C@@H](Cc2ccccc2)C(=O)O)CC1 (stereo partly drawn)	none
CCC(=O)NC(c1ccc(C)cc1)c1ccc2cccnc2c1O (stereo not drawn)	HIF activator 97.5, PfHsp90 set2 112.4, SKKanGAS inh 71.3, T cruzi inh 57.1
O=C(NCc1ccco1)c1ccc2c(c1)N(Cc1ccccc1)CCS2	CSC inhib 129
O=c1nc(N/N=C/c2ccccn2)cn[nH]1	CSC inhib 81.9
CC(=O)c1ccc(NC(=O)C2CCN(S(=O)(=O)c3ccc4c(c3)N(C(C)=O)CCO4)CC2)cc1	none
N#CCSc1nc2ccccc2c2nc3ccccc3n12	CSC inhib 85.1, Beta cell apopt 102.9
Cc1ccc(N2C(=O)C3C4C=CC(CNC(=S)Nc5ccc(F)cc5)(O4)C3C2=O)cc1 (stereo not drawn)	PfHsp90 set2 103 (no result: CSC inhib)
c1csc(-c2csc3nc(CN4CCOCC4)nc(NCc4ccc5c(c4)OCO5)c23)c1	SKKanGAS inh 57.2, T cruzi inh 57.0
CCn1cc(C(=O)O)c(=O)c2cc(F)c(N3CCN(S(=O)(=O)c4ccc5c(c4)OCCO5)CC3)cc21	SKKanGAS inh 60
COc1ccc(C2C(=O)c3ccccc3C2=O)cc1	none
Fc1cccc(/C=N/Nc2nncc3ccccc23)c1	none
CCN(CC)CCOCCOc1cc(C)c(Cl)c(C)c1	CSC inhib 89, T cruzi inh 64
CC(C)(C)c1ccc(OCCOc2ccc(C(C)(C)C)cc2NC=O)c(NC=O)c1	T cruzi inh 59.1 (no result: CSC inhib, Beta cell apopt)
COc1ccc(C(C)(C)C)cc1NC(=O)CSc1ncn[nH]1	none (no result: HIF activator, CSC inhib, SKKanGAS inh, Beta cell apopt, T cruzi inh)
CCCCNC(=O)C1CC(=O)N(CCc2ccccc2)C1 (stereo not drawn)	none
O=C(Cn1cnc2c(NCc3ccccc3)ncnc21)NCCc1cc2ccccc2[nH]1	none (no result: HIF activator, CSC inhib, SKKanGAS inh, Beta cell apopt, T cruzi inh)
CC(C)CC(=O)c1c(O)c(C=O)c(O)c2c1O[C@@]1(C)[C@@H](C2)C[C@H]2C[C@@H]1C2(C)C	CSC inhib 107 (no result: HIF activator, SKKanGAS inh, T cruzi inh)
Cc1[nH]c(=O)[nH]c(=O)c1N1CCOCC1	none
O=c1[nH][nH]c(=O)n1-c1ccccc1	none (no result: PfHsp90 set2)
CC1C(=O)C(C)C(c2cc(Br)ccc2O)NC1c1cc(Br)ccc1O (stereo not drawn)	none (no result: HIF activator, CSC inhib, SKKanGAS inh, Beta cell apopt, T cruzi inh)
CSc1nc2ncc(C(=O)O)c(N)n2n1	none
CCN(CC)c1ccc(C(=C2C=CC(=[N+](CC)CC)C=C2)c2ccccc2)cc1	PfHsp90 set2 147 (no result: HIF activator, CSC inhib, SKKanGAS inh, Beta cell apopt, T cruzi inh)
O=C(NNC(=S)NC(=O)c1cccc([N+](=O)[O-])c1)c1ccc(Br)cc1	SKKanGAS inh 67.7
CCn1cc(/C=C(\NC(=O)c2ccccc2F)C(=O)NCCN2CCOCC2)c2ccccc21	none
COc1cc(Nc2ccc(C)cc2)c([N+](=O)[O-])nc1[N+](=O)[O-]	CSC inhib inconclusive, T cruzi inh 60
CN(CCNC(=O)C1CC(=O)N(c2ccc(F)c(Cl)c2)C1)Cc1ccccc1 (stereo not drawn)	T cruzi inh 59.9 (no result: PfHsp90 set2)
Cc1nc2ccccc2c(=O)n1NC(=O)/C=C/c1ccccc1Cl	none
COc1cccc(/C=N/Nc2nnc3c(n2)[nH]c2ccccc23)c1OC	none
CCc1ccc(S(=O)(=O)/N=C2/C=C(Sc3ncn[nH]3)C(=O)c3ccccc32)cc1	CSC inhib 104, Beta cell apopt 127 (no result: HIF activator, SKKanGAS inh, T cruzi inh)
C#CCn1c(=NC(=O)c2ccc(S(=O)(=O)N3CCCc4ccccc43)cc2)sc2cc(S(N)(=O)=O)ccc21	T cruzi inh 55.5 (no result: CSC inhib)
FC(F)(F)c1nc(N2CCN(c3ccccc3)CC2)nc2c1CCCCC2	SKKanGAS inh 68
CSc1nnc(NC(=O)c2nc(S(=O)(=O)Cc3ccccc3)ncc2Cl)s1	none (no result: CSC inhib, Beta cell apopt)
CC(=O)Nc1sc(-c2ccccc2)nc1-c1ccccc1	HIF activator 205
Cc1cccc(/C=C/c2onc(C)c2S(=O)(=O)N2CCC(C(=O)NC(C)C)CC2)c1	none (no result: CSC inhib)
O=C(COc1ccc(Cl)cc1)NNC(=O)CSc1nncs1	none
